Most compounds without a hit are left out; they make up all but 1.4% or so of the library.
Redox H2O2 prof: compounds producing H2O2 with reducing agent – biochemical, NIH compound library profiling, artefact control for MLSCN library redox annotation, primary screen; 0.03% of 200,000 active; DTT-dependent redox cycling H2O2, phenol red/HRP absorbance; 100% = 100 µM peroxide control, 0% = buffer; activation, % at 10 µM;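 active = activation of at least 50% relative to the plate's high and low controls in the primary single-dose screen; inactive = activation below 50%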;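 also: compound incubated with DTT at 0.8 mM final as the reducing agent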
UBC9 SUMO inh: inhibitors of human SUMOylation (UBC9); P63279; HTRF SUMOylation assay, SAE1/SAE2 + UBC9, in vitro; inhibition, % at 35 µM; 0.36% of 290,000 active; AID 2006; in the data active = inhibition above about 50%, passing the limit was not always enough; inconclusive = no clear call, values can overlap the other calls
Target sequence (P63279 whole entry, looked up): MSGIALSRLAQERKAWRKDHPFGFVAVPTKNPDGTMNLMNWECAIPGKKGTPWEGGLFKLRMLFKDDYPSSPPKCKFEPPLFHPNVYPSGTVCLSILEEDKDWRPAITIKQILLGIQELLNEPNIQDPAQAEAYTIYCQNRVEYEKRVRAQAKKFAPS
GSTO1 counter: blocks human GSTO1 in RBBP9 counter-screen; P78417; 1.1% of 300,000 active; inhibition, % at 5.96 µM; recombinant GSTO1, activity-based probe fluorescence polarization;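 active = inhibition above the campaign mean inhibition plus 3 SD, cut at about 35% in these data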;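 also: 0% = GSTO1-1 with DMSO and 100% = wells lacking GSTO1-1 enzyme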
Target sequence (P78417 whole entry, looked up): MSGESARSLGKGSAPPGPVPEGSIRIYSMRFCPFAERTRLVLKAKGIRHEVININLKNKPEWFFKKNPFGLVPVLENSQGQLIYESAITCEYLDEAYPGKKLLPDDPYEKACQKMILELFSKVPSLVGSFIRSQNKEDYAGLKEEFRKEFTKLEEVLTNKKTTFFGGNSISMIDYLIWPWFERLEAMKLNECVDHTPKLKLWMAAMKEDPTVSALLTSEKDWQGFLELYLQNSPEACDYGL
HKDC1 inhibitor: blocks human hexokinase HKDC1 activity. recombinant HKDC1, G6PDH/diaphorase resazurin coupled fluorescence. inhibition, % at 20 µM. 0.16% of 340,000 active;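 active = inhibition above about 35% when tested at 20 µM, limit read from the data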;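 also: plate controls were DMSO wells with enzyme for no effect and DMSO wells lacking enzyme for full effect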
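Assay system: in-house recombinant HK5 (HKDC1) enzyme. Input: HKDC1 at 5 µg/mL. Medium: Tris pH 8.0 buffer with MgCl2, Tween-20, BSA, BME. Dosing: single 20 µM dose. Schedule: 90 min reaction incubation at room temperature, dark. Signal: resazurin-to-resorufin fluorescence via G6PDH and diaphorase coupling, 525/613 nm. Controls: DMSO-enzyme wells negative, buffer-substituted wells positive.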
Apaf1 inhib: human Apaf-1 inhibition | O14727 | inhibition, % at 20 µM | reconstituted apoptosome caspase-3 activity, DEVD-Rh110 fluorescence | 0.71% of 330,000 active | AID 489030; active = inhibition of at least 40% at 20 µM;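 also: plate controls were DMSO wells for no effect and DEVD-CHO caspase inhibitor wells for full effect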
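Material: reconstituted apoptosome with Apaf-1, cytochrome c, caspase-9, procaspase-3, dATP. Technique: Rh110 fluorescence intensity. Buffer or medium: pH 7.5 Hepes buffer with CHAPS, BSA, DTT. Times: 30 min plus 50 min, RT.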
GSTO1 inh conf: confirmation of human GSTO1 inhibitors; recombinant GSTO1, probe fluorescence polarization; 54% of 2,400 active; AID 2176; inhibition, % at 5.96 µM; shares compounds with GSTO1 counter;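 active = inhibition above the primary screen's cutoff, its mean inhibition plus 3 SD, cut at about 35% in these data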;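 also: loss of polarization as inhibitors block binding of rhodamine sulfonate ester activity probe; 0% = GSTO1 with DMSO and 100% = wells lacking GSTO1 enzyme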
An asterisk follows results filed as active; ? = inconclusive; / = no result shown.

SMILES | Redox H2O2 prof | UBC9 SUMO inh | GSTO1 counter | HKDC1 inhibitor | Apaf1 inhib | GSTO1 inh conf
O=C(CN1C(=O)C2CC=CCC2C1=O)Nc1ccc(OC(F)(F)F)cc1 (configuration not stated) | / | / | / | 4.2 | -5.0 | /
COc1ccccc1C(=O)Nc1nc(-c2cccs2)c(NC(C)=O)s1 | -11.4 | 33.5 | 38.7* | 2.4 | 5.0 | 8.4
COc1cccc(CNC(=O)COC(=O)CCCNC(=O)c2ccc(Cl)cc2)c1 | / | / | 7.0 | -2.3 | -0.4 | /
Nc1ccc(N2CCCCC2)cc1N1CCCCC1 | 0.8 | 8.5 | 56.9* | 32.3 | 32.8 | 6.6
C[C@@H]1CCCCCCCCC(=O)OCCN(C(=O)OC(C)(C)C)[C@H](C)CCCCCCCCC(=O)OCCN(C(=O)OC(C)(C)C)[C@H](C)CCCCCCCCC(=O)OCCN1C(=O)OC(C)(C)C | / | / | / | -5.3 | 6.4 | /
COc1cccc2cc(CC(=O)c3ccc(C)cc3C)c(=O)oc12 | / | 1.2 | -3.5 | 0.9 | -2.9 | /
O=c1cc2oc3cc(O)c(O)cc3c(-c3ccccc3[N+](=O)[O-])c-2cc1O | / | ? | 49.6* | 19.4 | 19.8 | 40.8*
Cc1c(C#N)c(NC(=O)CCl)n(Cc2ccccc2)c1C | 0.3 | 4.4 | 86.0* | 11.5 | 7.1 | 90.8*
Cc1oc2c(c(C)cc3oc(=O)c(CC(=O)N[C@@H](C)C(=O)O)c(C)c32)c1C | / | 50.6* | 2.5 | 1.6 | 9.3 | /
COc1ccccc1-c1nnc(NC(=O)C(C)SC2=NCCS2)s1 (configuration not stated) | -1.2 | -7.6 | 48.2* | -2.1 | -4.3 | 61.8*
O=C1c2ccccc2C(=O)c2c1cccc2N(CCO)CCO | / | -6.3 | 1.1 | 8.1 | 8.3 | /
COc1ccc(CC(=O)Nc2ccc(OC)nc2)cc1 | -2.3 | 0.8 | 9.2 | 18.1 | 1.7 | /
CCC(=O)N1CCc2nc(-c3ccccc3)sc2C1 | / | 0.9 | -0.4 | -11.6 | -2.0 | /
O=C(CN(c1ccc(Cl)cc1)S(=O)(=O)c1ccc(Cl)c([N+](=O)[O-])c1)NCCc1ccc(F)cc1 | 0.2 | 5.3 | 4.7 | 12.1 | 4.5 | /
CC1=C(C)/C(=N\OS(=O)(=O)c2ccc(C)cc2)C=CC1=O | -1.0 | 11.1 | 44.5* | 14.7 | / | 7.0
CCOc1ccccc1N1CCN(C2=C(NS(=O)(=O)c3cccs3)C(=O)c3ccccc3C2=O)CC1 | 0.3 | 34.5 | 62.5* | 15.6 | 35.9 | 12.8
Nc1ccc(-c2nc3ccccc3[nH]2)cc1 | -3.6 | 15.1 | -0.7 | -4.6 | 7.0 | /
O=C(CSc1nnc(CNC(=O)c2cccc(C(F)(F)F)c2)o1)NC1CCCCC1 | / | 4.3 | 0.8 | -2.7 | 3.7 | /
COC(=O)CCC(=O)OC1(C)C(=O)C=C2C=C(C3CC3)N(Cc3ccc4c(c3)OCO4)C=C2C1=O (configuration not stated) | / | -23.1 | 44.5* | 23.7 | 32.1 | 15.5
Cc1ccc(C(=O)Nc2ccc(N3CCN(C(=O)c4cccs4)CC3)cc2)c(Cl)c1 | / | 5.4 | -9.3 | -4.0 | 12.1 | /
NC(=O)C1CCN(C2=C(NS(=O)(=O)c3ccccc3)C(=O)c3ccccc3C2=O)CC1 | / | 76.3 | 11.9 | 15.5 | 21.5 | /
C=C1C(=O)O[C@@]23[C@H]1CC[C@@H](C)[C@@H]2CC[C@@]1(C)O[C@@H]31 | / | / | / | -0.3 | 10.1 | /
CCN(CC)c1ccc(/C=C2\C(=O)N(c3nnc(C)c(=O)[nH]3)N=C2C)cc1 | / | -28.3 | 40.5* | 12.4 | -4.2 | 13.5
CC1(OC(=O)C2CCCC2)C(=O)C=C2C=C3CCCCN3C=C2C1=O (configuration not stated) | / | 22.3 | 51.4* | 12.4 | 36.1 | 11.4
Cc1c(C(=O)c2no[n+]([O-])c2C(=O)c2cnn(C)c2C)cnn1C | 2.9 | 17.5 | 39.7* | -5.4 | 6.7 | 24.7
SMILES | Redox H2O2 prof | UBC9 SUMO inh | GSTO1 counter | HKDC1 inhibitor | Apaf1 inhib | GSTO1 inh conf
Cc1ccc(O)c(C(=O)c2cnn(C(=O)c3cccc(S(=O)(=O)N(C)C)c3)c2)c1 | / | / | / | 2.0 | 18.2 | /
CC(=O)Oc1cc(OC(C)=O)c2c(C)cc(=O)oc2c1 | 0.8 | 36.6 | 53.2* | 2.3 | 2.7 | 5.9
Cc1ccc(S(=O)(=O)N2CCN(c3ccc4nnc(-c5ccccc5)n4n3)CC2)cc1 | -0.3 | -15.0 | / | -0.5 | / | /
CSc1ccccc1OCc1cc(C(=O)NCCN2CCCc3ccccc32)no1 | / | -10.7 | -0.3 | 3.3 | 10.9 | /
COC(=O)CCC(=O)OC1(C)C(=O)C=C2C=C3CCCN3C=C2C1=O (configuration not stated) | / | 36.3 | 38.3* | 12.2 | 16.3 | 10.4
Cc1c(C#N)c(NC(=O)CCl)n(Cc2ccc(F)cc2)c1C | -1.7 | -6.5 | 80.8* | 0.4 | -1.4 | 95.5*
Cc1ccc(NC(=O)CN2CCCC2c2cccn2C)c(Br)c1 (configuration not stated) | / | / | / | 1.0 | 22.0 | /
O=C(NC1CCCCCC1)c1ccc(Br)o1 | / | 3.1 | -2.9 | -4.1 | 7.3 | /
C=CCn1c(COc2ccc(OC)cc2)nnc1SC(C)C(=O)NC1CC1 (configuration not stated) | / | / | / | -4.2 | -9.1 | /
C#CCOCCOCCOCCNc1nc(N2CCOCC2)nc(N2CCN(C(=O)CCCCCCCCCCNC(=O)[C@@H](CCC(=O)O)n3cc(CCCCCN)nn3)CC2)n1 | / | / | -2.5 | 0.1 | -10.8 | /
Cc1cc(C)cc(NC(=O)CCc2c(C)nn(-c3ccc(N4CCCCC4)nn3)c2C)c1 | / | -8.8 | 67.0* | 1.0 | 8.8 | 7.4
CC(C)=NNC(=O)c1c(O)c2ccccc2[nH]c1=O | / | 24.8 | 42.0* | -0.3 | -11.6 | 4.4
CCOC(=O)N1CCC(c2cc(=O)n3[nH]cc(C(=O)OC)c3n2)CC1 | -0.8 | 12.2 | 9.2 | -5.0 | 9.7 | /
O=C(NC1CCCCC1)Oc1cc2oc(=O)sc2cc1Br | / | -5.9 | 51.3* | -0.4 | -7.4 | 13.6
Cc1cccc(C(=O)OCC(=O)Nc2c(C)n(C)n(-c3ccccc3)c2=O)c1O | / | / | / | -5.6 | -2.5 | /
CN(Cc1ccccc1)C(=O)CC(c1ccccc1)c1cc(Cl)ccc1O (configuration not stated) | -7.4 | -43.1 | 57.6* | -3.1 | 36.0 | 3.3
CCOC(=O)c1c(CC(C)C)csc1NC(=O)CCl | 0.9 | 4.8 | 76.0* | 20.1 | 16.3 | 91.6*
CC(C(=O)NCC1CCCCC1)N1CCc2ccccc2C1 (configuration not stated) | -0.3 | -4.9 | -1.6 | -2.5 | 7.4 | /
Nc1ccc(N2CCCCC2)c2nonc12 | -1.0 | 101.6 | 92.1* | 8.6 | 97.1* | 62.5*
CC(=O)c1c2c3c(c(Br)ccc3n(C)c1=O)C(=O)c1ccccc1-2 | / | / | 47.6* | 4.1 | 14.4 | 28.4
CC1CN(c2ccc(NC(=O)c3ccco3)cc2C(=O)O)CC(C)O1 (configuration not stated) | / | 17.6 | -1.9 | -0.9 | -13.7 | /
Cc1cc(C(=O)CCl)c(C)n1-c1cccc([N+](=O)[O-])c1 | -1.3 | 21.3 | 96.0* | 16.4 | -11.4 | 94.2*
O=C(Oc1ccc(OC(=O)c2ccco2)c(S(=O)(=O)c2ccc(Br)cc2)c1)c1ccco1 | -6.5 | 25.4 | 48.9* | 19.7 | 7.0 | 4.4
CC(=O)NN1C(=O)/C(=C/c2ccc(Br)o2)SC1=S | -0.1 | 26.0 | 64.4* | -5.8 | -4.2 | 77.7*
